Source: PMC2978023 (Journal of immunology (Baltimore, Md. : 1950), 2008)
Like-named read-outs stand apart in the source and are kept apart here. Ends that are not written are not given here. Peptide text beside a SMILES is read from it. * marks the point of attachment. Cbz = O=C(OCc1ccccc1)*

Legend:
[1] = test system: αMβ2 on PMN; assay: Soluble Alexa 488-labeled ligand binding to PMN, FACS; parameters: species or system human; conditions: clustering inhibitor, 1 h, 37 °C, mean ± SEM, n = 3
Procedure, shortened: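 Human PMNs were incubated for 1 h at 37°C in HBSS/Ca²⁺/Mg²⁺ with soluble Alexa 488-labelled Plg or Fg, with or without clustering inhibitors. After two buffer washes, bound ligand was read by FACS; mean ± SEM, n = 3.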

[2] = test system: human PMNs; conditions: for PMN early/late apoptosis (% annexin V+ cells), inhibitor + Fg: clustering inhibitor + Fg 1 μM; for PMN early/late apoptosis (% annexin V+ cells), inhibitor + Fg / PMN early/late apoptosis (% annexin V+ cells), inhibitor + P1 / PMN early/late apoptosis (% annexin V+ cells), inhibitor + P2-C / PMN early/late apoptosis (% annexin V+ cells), inhibitor + Plg: mean ± SEM, n = 5; for PMN early/late apoptosis (% annexin V+ cells), inhibitor + P1: clustering inhibitor + P1 100 μM; for PMN early/late apoptosis (% annexin V+ cells), inhibitor + P2-C: clustering inhibitor + P2-C 100 μM; for PMN early/late apoptosis (% annexin V+ cells), inhibitor + Plg: clustering inhibitor + Plg 1 μM
[3] = test system: αMβ2; assay: αMβ2 clustering on PMNs, fluorescence microscopy; type: cell-based, human; conditions: 4 h, 37 °C; for effect on Plg-dependent αMβ2 clustering: Plg 1 μM + inhibitor, MβCD 5 mM, peptide 18 0.5 μM, H7 300 μM, BDM 20 mM, cytochalasin D 10 μM, calpain inhibitor III 10 μM; for αMβ2 macroclusters on PMN surface: proteins 1 μM, peptides 100 μM, anti-αM OKMI staining, four donors
Procedure, shortened: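 Human PMNs were exposed to ligands (proteins 1 μM, peptides 100 μM) for 4 h at 37°C, or to 1 μM Plg together with clustering inhibitors at the final concentrations used in apoptosis assays. Cells were fixed in 4% paraformaldehyde and stained with anti-αM mAb OKMI plus Alexa 488 goat anti-mouse IgG. They were cytospun, mounted and imaged by fluorescence microscopy (×40/0.7 NA); PMNs came from four donors.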

[4] = biological target: recombinant purified integrin αMβ2 (Homo sapiens, UniProt P05107+P11215); assay: Solid-phase binding to purified αMβ2; conditions: data not shown; test format not stated
Procedure, shortened: (§1)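 Purified recombinant αMβ2, αM or β2 (from HEK293 lines) was coated overnight at 4°C in TBS with 10 mM n-octyl-β-D-glucopyranoside and postcoated with 0.5% PVP for 1 h at 37°C. Biotinylated Plg or Ang(1–4) (0–10 μM) was bound for 2 h at 37°C in the same buffer plus 1 mM CaCl₂/MgCl₂. Binding was detected with alkaline phosphatase–avidin and pNPP at A405. Kd came from a one-site binding fit.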

[5] = test system: PMN; conditions: cited from earlier work; for effect on PMN apoptosis: ref [6]–[9]
[6] = biological target: recombinant purified β2 subunit (Homo sapiens, UniProt P05107); assay: Solid-phase binding to purified β2 subunit; conditions: for recognition by individual integrin subunits (in words): solid-phase binding, αM versus β2
Procedure, shortened: as §1

[7] = test system: Akt; assay: Akt phosphorylation in PMNs, Western blot; type: cell-based, human; conditions: PMN stimulated with 1 nM PMA, 30 min, 37 °C; proteins 1 μM, peptides 100 μM
Procedure, shortened: (§2)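 Human PMNs stimulated with 1 nM PMA were incubated with ligands for 30 min at 37°C in HBSS with 1 mM CaCl₂, 1 mM MgCl₂, 0.1% BSA, pH 7.4. Cells were lysed in ice-cold Tris/EDTA/detergent buffer with phosphatase and protease inhibitors. Equal protein was immunoblotted for phospho- and total Akt or ERK1/2, with actin. Inhibition arm: 20 min pretreatment at 37°C with 10 μM Akt inhibitor, 50 μM PD98059, 50 nM NIF, or F(ab′)₂ anti-αM or anti-MHC-1 (20 μg/ml), then 1 μM Plg.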

[8] = test system: caspase-8; assay: Caspase-8 cleavage in PMN lysates, Western blot; type: cell-based, human; conditions: PMN lysate, 16 h; proteins 1 μM, peptides 100 μM; six donors
[9] = test system: αMβ2 on K562 cells; assay: Soluble ligand binding to K562 cells expressing αMβ2, FACS; parameters: species or system human; conditions: 40 min, 37 °C
Procedure, shortened: (§3)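 Transiently transfected K562 cells were incubated with soluble Alexa 488-labelled Plg or Ang(1–4) for 40 min at 37°C in HBSS containing 1 mM CaCl₂ and 1 mM MgCl₂. Cells were washed twice and bound ligand was quantified by FACS; three independent experiments. For inhibition, cells were pretreated for 20 min at 37°C with function-blocking anti-αM or anti-β2 mAbs (20 μg/ml) or NIF (20 nM).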

[10] = test system: caspase-3; assay: Caspase-3 cleavage in K562 cell lysates, Western blot; type: cell-based, human; conditions: K562 αMβ2 transfectants, 24 h, 37 °C; proteins 1 μM, peptides 100 μM
[11] = test system: mock-transfected K562 cells; assay: Apoptosis of mock-transfected K562 cells, annexin V, FACS; type: cell-based, human; conditions: 16 h, 37 °C; proteins 1 μM, peptides 100 μM; no ligand 81 ± 8; mean ± SEM, n = 5
[12] = test system: ERK1/2; assay: ERK1/2 phosphorylation in transfected K562 cells, Western blot; type: cell-based, human; conditions: 37 °C; for ERK1/2 activation, αM cells: K562 expressing αM, 30 min; for ERK1/2 activation, αMβ2 cells: K562 expressing αMβ2, 30 min; for ERK1/2 phosphorylation, mock and β2 cells: K562 mock or expressing β2, 30 min
Procedure, shortened: (§4)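 Transiently transfected K562 cells (αM, β2, αMβ2 or mock) were exposed to ligands for 30 min at 37°C and lysed in ice-cold buffer. Equal protein was run on SDS-PAGE and blotted with the PathScan Multiplex Western Cocktail I, then reprobed for total ERK1/2; blots shown are representative of three experiments.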

[13] = test system: αM subunit on K562 cells; assay: Soluble ligand binding to K562 cells expressing αM, FACS; parameters: species or system human; conditions: 40 min, 37 °C
Procedure, shortened: as §3

[14] = test system: caspase-3; assay: Caspase-3 cleavage in PMN lysates, Western blot; type: cell-based, human; conditions: PMN lysate, 16 h; proteins 1 μM, peptides 100 μM; six donors
[15] = test system: caspase-8; assay: Caspase-8 cleavage in K562 cell lysates, Western blot; type: cell-based, human; conditions: K562 αMβ2 transfectants, 24 h, 37 °C; proteins 1 μM, peptides 100 μM
[16] = test system: Bax; assay: Bax cleavage in K562 cell lysates, Western blot; type: cell-based, human; conditions: K562 αMβ2 transfectants, 24 h, 37 °C; proteins 1 μM, peptides 100 μM
[17] = test system: Bax; assay: Bax cleavage in PMN lysates, Western blot; type: cell-based, human; conditions: PMN lysate, 16 h; proteins 1 μM, peptides 100 μM; six donors
[18] = test system: Akt; assay: Akt phosphorylation in transfected K562 cells, Western blot; type: cell-based, human; conditions: 37 °C; for Akt phosphorylation, αM, β2 and mock cells: K562 expressing αM or β2, or mock-transfected, 30 min; for Akt phosphorylation, αMβ2 cells: K562 expressing αMβ2, 30 min
Procedure, shortened: as §4

[19] = test system: β2 subunit on K562 cells; assay: Soluble ligand binding to K562 cells expressing β2, FACS; parameters: species or system human; conditions: 40 min, 37 °C
Procedure, shortened: as §3

[20] = test system: ERK1/2; assay: ERK1/2 phosphorylation in PMNs, Western blot; type: cell-based, human; conditions: PMN stimulated with 1 nM PMA, 30 min, 37 °C; proteins 1 μM, peptides 100 μM
Procedure, shortened: as §2

Sequence of recombinant purified β2 subunit (P05107 23-769): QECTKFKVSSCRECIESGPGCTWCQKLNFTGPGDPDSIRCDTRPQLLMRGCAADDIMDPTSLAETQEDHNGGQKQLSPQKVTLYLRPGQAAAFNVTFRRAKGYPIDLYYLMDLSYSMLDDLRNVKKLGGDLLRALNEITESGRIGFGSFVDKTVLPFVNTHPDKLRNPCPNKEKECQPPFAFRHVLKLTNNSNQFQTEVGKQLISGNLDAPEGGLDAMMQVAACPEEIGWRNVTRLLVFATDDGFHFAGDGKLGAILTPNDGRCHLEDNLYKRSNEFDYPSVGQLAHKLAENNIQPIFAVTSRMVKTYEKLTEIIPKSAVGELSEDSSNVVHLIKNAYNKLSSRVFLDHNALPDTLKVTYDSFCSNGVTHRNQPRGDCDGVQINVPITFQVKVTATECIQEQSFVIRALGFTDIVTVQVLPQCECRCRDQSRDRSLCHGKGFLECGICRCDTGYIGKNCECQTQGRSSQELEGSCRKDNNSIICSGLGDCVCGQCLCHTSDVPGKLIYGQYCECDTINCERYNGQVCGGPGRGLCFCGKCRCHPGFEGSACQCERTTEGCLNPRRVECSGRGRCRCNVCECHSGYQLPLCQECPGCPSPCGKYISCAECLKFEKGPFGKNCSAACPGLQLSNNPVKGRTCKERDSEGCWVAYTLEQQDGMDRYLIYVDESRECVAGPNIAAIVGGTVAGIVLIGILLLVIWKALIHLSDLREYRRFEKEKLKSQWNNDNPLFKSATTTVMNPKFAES
Sequence of recombinant purified integrin αMβ2 (P05107 23-769, other chains not shown): as the sequence (P05107 23-769) above

CC(=O)C(C)=NO [BDM, 2,3-butanedione 2-monoxime]
ligand binding, inhibitor, no ligand (background) [1]: 2.90 ± 0.5 MFI
PMN early/late apoptosis (% annexin V+ cells), inhibitor + Fg ([2]; 16 h, 37 °C): 98.7 ± 24%
PMN early/late apoptosis (% annexin V+ cells), inhibitor + P1 ([2]; 16 h, 37 °C): 85.4 ± 20%
PMN early/late apoptosis (% annexin V+ cells), inhibitor + P2-C ([2]; 16 h, 37 °C): 97.8 ± 22%
PMN early/late apoptosis (% annexin V+ cells), inhibitor + Plg ([2]; 16 h, 37 °C): 99.2 ± 24%
effect on Plg-dependent αMβ2 clustering [3]: blocked or significantly reduced

CC(C)[C@H](NC(=O)OCc1ccccc1)C(=O)N[C@H](C=O)Cc1ccccc1 [Calpain inhibitor III] (Cbz-Val-Phe-aldehyde)
ligand binding, inhibitor, no ligand (background) [1]: 3.4 ± 0.4 MFI
PMN early/late apoptosis (% annexin V+ cells), inhibitor + Fg ([2]; 16 h, 37 °C): 88.9 ± 23%
PMN early/late apoptosis (% annexin V+ cells), inhibitor + P1 ([2]; 16 h, 37 °C): 94.5 ± 22%
PMN early/late apoptosis (% annexin V+ cells), inhibitor + P2-C ([2]; 16 h, 37 °C): 74.7 ± 19%
PMN early/late apoptosis (% annexin V+ cells), inhibitor + Plg ([2]; 16 h, 37 °C): 97.1 ± 22%
effect on Plg-dependent αMβ2 clustering [3]: blocked or significantly reduced

C=C1[C@@H](C)[C@H]2[C@H](Cc3ccccc3)NC(=O)[C@]23[C@H](OC(C)=O)/C=C/[C@@](C)(O)C(=O)[C@@H](C)C/C=C/[C@H]3[C@@H]1O [Cytochalasin D, cytochalasin D]
ligand binding, inhibitor, no ligand (background) [1]: 2.3 ± 0.3 MFI
PMN early/late apoptosis (% annexin V+ cells), inhibitor + Fg ([2]; 16 h, 37 °C): 55.5 ± 18%
PMN early/late apoptosis (% annexin V+ cells), inhibitor + P1 ([2]; 16 h, 37 °C): 66.07 ± 15%
PMN early/late apoptosis (% annexin V+ cells), inhibitor + P2-C ([2]; 16 h, 37 °C): 77.4 ± 16%
PMN early/late apoptosis (% annexin V+ cells), inhibitor + Plg ([2]; 16 h, 37 °C): 66.6 ± 15%
effect on Plg-dependent αMβ2 clustering [3]: blocked or significantly reduced

CC1CNCCN1S(=O)(=O)c1cccc2cnccc12.Cl.Cl (stereo not drawn) [H7, 1-(5-isoquinolinylsulfonyl)-2-methylpiperazine dihydrochloride]
ligand binding, inhibitor, no ligand (background) [1]: 3.2 ± 0.6 MFI
PMN early/late apoptosis (% annexin V+ cells), inhibitor + Fg ([2]; 16 h, 37 °C): 62.3 ± 16%
PMN early/late apoptosis (% annexin V+ cells), inhibitor + P1 ([2]; 16 h, 37 °C): 60.1 ± 14%
PMN early/late apoptosis (% annexin V+ cells), inhibitor + P2-C ([2]; 16 h, 37 °C): 78.6 ± 17%
PMN early/late apoptosis (% annexin V+ cells), inhibitor + Plg ([2]; 16 h, 37 °C): 79.2 ± 18%
effect on Plg-dependent αMβ2 clustering [3]: blocked or significantly reduced

COc1cccc(-c2cc(=O)c3ccccc3o2)c1N [PD 98059]
effect on Plg-dependent PMN survival (in words) ([2]; PMN with Plg, 16 h, 37 °C): reduced Plg-dependent PMN survival, but to a lesser extent than the Akt inhibitor

NCCCCCC(=O)O [ε-aminocaproic acid]
effect on Plg-dependent PMN survival (in words) [2]: reduced

Ang([1]–[3]): angiostatin fragment which lacks kringle 4; Calbiochem
recognition by αMβ2 [4]: is recognized by this integrin

GM-CSF: agent that promotes PMN responsiveness
effect on PMN apoptosis [5]: delay PMN apoptosis

IL-8: agent that promotes PMN responsiveness
effect on PMN apoptosis [5]: delay PMN apoptosis

KIIPFNRLTIG [P2-C]
Kd [6]: 50 nM
PMN early/late apoptosis (% annexin V+ cells), no inhibitor ([2]; 16 h, 100 μM): 20.1 ± 4%

TNF-α
effect on PMN death [5]: promote PMN death

angiostatin [Ang(1–4)]
Akt phosphorylation [7]: negligible
recognition by individual integrin subunits (in words) [6]: recognized only by the αM and not by the β2 subunit
caspase-8 fragment [8]: detected
soluble ligand binding, αMβ2 cells (in words) [9]: bound both ligands
caspase-3 cleavage product, αMβ2 cells [10]: present
K562 early/late apoptosis (% annexin V+ cells), mock [11]: 78 ± 8%
ERK1/2 activation, αM cells [12]: poorly induced
ERK1/2 activation, αMβ2 cells [12]: poorly induced
ERK1/2 phosphorylation, mock and β2 cells [12]: poorly induced
soluble ligand binding, αM cells (in words) [13]: bound both ligands
18-kDa caspase-3 fragment [14]: detected
αMβ2 macroclusters on PMN surface [3]: did not support αMβ2 clustering
caspase-8 cleavage product, αMβ2 cells [15]: present
Bax cleavage product, αMβ2 cells [16]: present
22-kDa Bax fragment [17]: detected
Akt phosphorylation, αM, β2 and mock cells [18]: failed to induce Akt activation
Akt phosphorylation, αMβ2 cells [18]: failed to induce Akt activation
soluble ligand binding, β2 cells (in words) [19]: failed to bind soluble Ang([1]– [4])

fibrinogen [Fg]
Akt phosphorylation [7]: robust Akt phosphorylation
recognition by individual integrin subunits (in words) [6]: engage both integrin subunits
caspase-8 fragment [8]: absent
effect on PMN apoptosis [5]: delay PMN apoptosis
ERK1/2 activation [20]: induced ERK1/2 activation
soluble ligand binding, αMβ2 cells (in words) [9]: bound soluble Fg
caspase-3 cleavage product, αMβ2 cells [10]: not detected
K562 early/late apoptosis (% annexin V+ cells), mock [11]: 72 ± 13%
ERK1/2 activation, αM cells [12]: strongly induced
ERK1/2 activation, αMβ2 cells [12]: strongly induced
ERK1/2 phosphorylation, mock and β2 cells [12]: poorly induced
soluble ligand binding, αM cells (in words) [13]: bound soluble Fg
18-kDa caspase-3 fragment [14]: absent
αMβ2 macroclusters on PMN surface [3]: detected
caspase-8 cleavage product, αMβ2 cells [15]: not detected
Bax cleavage product, αMβ2 cells [16]: not detected
22-kDa Bax fragment [17]: absent
Akt phosphorylation, αM, β2 and mock cells [18]: not in K562 cells expressing the individual αM or β2 subunits (Fig. 6A) or mock-transfected cells
Akt phosphorylation, αMβ2 cells [18]: robust Akt phosphorylation
soluble ligand binding, β2 cells (in words) [19]: bound soluble Fg

methyl-β-cyclodextrin [MβCD]
ligand binding, inhibitor, no ligand (background) [1]: 3.09 ± 0.4 MFI
PMN early/late apoptosis (% annexin V+ cells), inhibitor + Fg ([2]; 16 h, 37 °C): 59.3 ± 15%
PMN early/late apoptosis (% annexin V+ cells), inhibitor + P1 ([2]; 16 h, 37 °C): 66.3 ± 18%
PMN early/late apoptosis (% annexin V+ cells), inhibitor + P2-C ([2]; 16 h, 37 °C): 75.6 ± 17%
PMN early/late apoptosis (% annexin V+ cells), inhibitor + Plg ([2]; 16 h, 37 °C): 75.0 ± 13%
